Laboratory results as given in PubChem BioAssay.
Activity calls are given as the source filed them. Cut-off read from the data, not from the text of the source, unless noted: active = inhibition above about 30%; inactive = the rest.

What was measured:
[1] = HUVEC growth inhibition – cell-based, human, primary screen (AID 575;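 active = viability at or below 30% in both replicate assays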;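 note: 100% = median of untreated cell wells with 0.1% DMSO on each plate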); conditions: HUVEC proliferation, CellTiter-Glo luminescence, 72 h; at 10 µM; stronger effect = lower value
Outline: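 Timing: 72 h treatment at 37 °C; material: HUVEC primary cells; technique: CellTiter-Glo luminescence measuring cellular ATP; controls: vehicle and MePR control wells; measure: percent of median DMSO-control luminescence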

[2] = growth inhibitors of H69AR lung tumor, primary screen, human, duplicate replicates (AID 580;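 active = viability at or under a set limit in both replicates, limit being median viability minus 3 SD, cut at about 48% in these data, passing the limit was not always enough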;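 note: 100% = mean luminescence of untreated wells and 0% = no signal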); conditions: H69AR lung tumor cells viability, ATP luminescence, 72 h; at 10 µM; stronger effect = lower value
[3] = reversal of MRP1-mediated doxorubicin resistance, pilot screen, H69AR cells, doxorubicin co-treatment (AID 601;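 active = viability loss from added drug above about 55%, and viability with drug at most 40%, in both replicates, limit read from the data, passing the limit was not always enough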); conditions: CellTiter-Glo, 72 h, at 10 µM; for differential viability (reversal): stronger effect = higher value
[4] = 384-well plate pilot, post-Golgi transport modulator project, inhibition of yeast transport mutant growth (AID 636; in the data active = inhibition above about 31%); conditions: absorbance 615 nm, about 18 h, stronger effect = higher value
[5] = growth suppression of yeast trafficking mutant, preliminary HTS, modulators of trafficking downstream of Golgi apparatus project, 1536-format plate, OD 615 nm (AID 637); conditions: yeast transport mutant growth, absorbance 615 nm, 18 h; stronger effect = higher value
[6] = H69AR cells + 2 uM doxorubicin, measured here: viability with 2 uM doxorubicin, stronger effect = lower value
[7] = H69AR cells, compound alone cytotoxicity

Row | SMILES | viability [1] | viability [2] | differential viability (reversal) ([3]; H69AR cells + 2 uM doxorubicin) | viability [3, 6] [%] | viability [3, 7] [%] | inhibition [4] | inhibition [5]
1 | CCn1cc(/C=C(/C#N)S(=O)(=O)c2ccccc2)cn1 | 110% (inactive) | 95.3% (inactive) | 9.54% (inactive) | 85.8 | 95.3 | -7.24% (inactive) | -4.6% (inactive)
2 | Cn1c(SCC(=O)Nc2cccc3ccccc23)nc(O)cc1=O | 88.3% (inactive) | 89.7% (inactive) | -5.66% (inactive) | 95.4 | 89.7 | -4.67% (inactive) | -0.79% (inactive)
3 | COCc1[nH]nc2c1C(C1C=CCCC1)C(C#N)=C(N)O2 (stereo not given) | 68.9% (inactive) | 94.6% (inactive) | -4.19% (inactive) | 98.8 | 94.6 | -2.5% (inactive) | -1.11% (inactive)
4 | Nc1nnc(Cc2ccc(Cl)cc2)s1 | 115% (inactive) | 102% (inactive) | 15.6% (inactive) | 86.3 | 102 | -6.18% (inactive) | 3.49% (inactive)
5 | Cc1cccc(NC(=O)CN(C)S(=O)(=O)c2ccccc2)n1 | 107% (inactive) | 95.2% (inactive) | 9.79% (inactive) | 85.4 | 95.2 | -6.18% (inactive) | 2.54% (inactive)
6 | CC1(C)CC(=O)C2=C(C1)N(Cc1ccco1)C(=O)C2(NC(=O)C1CCCCC1)C(F)(F)F (stereo not given) | 88% (inactive) | 92.1% (inactive) | 10.7% (inactive) | 81.3 | 92.1 | -4.47% (inactive) | 5.56% (inactive)
7 | CCOc1ccccc1OCC(=O)NCc1ccco1 | 84.3% (inactive) | 85.3% (inactive) | 0.205% (inactive) | 85.1 | 85.3 | -3.6% (inactive) | -0.32% (inactive)
8 | COc1ccc2c(c1)CCc1c(C(=O)N3CC4(C)CC3CC(C)(C)C4)noc1-2 (stereo not given) | 52.3% (inactive) | 75.1% (inactive) | 0.855% (inactive) | 74.3 | 75.1 | -2.34% (inactive) | -3.02% (inactive)
9 | O=C(NCC1CCCO1)c1cccc(N2CCCC2=O)c1 (stereo not given) | 90% (inactive) | 90.2% (inactive) | -0.795% (inactive) | 91 | 90.2 | -5.47% (inactive) | 1.9% (inactive)
10 | CN(CC(=O)Nc1ccccc1Cl)C(=O)COC(=O)CNC(=O)c1ccc(Br)o1 | 95.4% (inactive) | 104% (inactive) | 14.3% (inactive) | 89.5 | 104 | 0.39% (inactive) | 5.4% (inactive)
11 | CCCn1c(=N)n(CCOc2ccc(OC)cc2)c2ccccc21 | 91.4% (inactive) | 69.8% (inactive) | 1.35% (inactive) | 68.5 | 69.8 | -6.05% (inactive) | 3.49% (inactive)
12 | C=CCn1c(=O)[nH]c2cc(C(=O)N3CCN(c4ccc(C(C)=O)cc4)CC3)ccc2c1=O | 68.5% (inactive) | 92.4% (inactive) | 13.4% (inactive) | 79 | 92.4 | -1.97% (inactive) | -5.71% (inactive)
13 | CN(CC(=O)N1CCN(c2ccccn2)CC1)S(=O)(=O)c1ccc2ccccc2c1 | 81.5% (inactive) | 89% (inactive) | 9.23% (inactive) | 79.8 | 89 | -2.63% (inactive) | -3.33% (inactive)
14 | O=C(NCc1ccc(F)cc1)c1cc(-c2ccco2)on1 | 93.4% (inactive) | 92.5% (inactive) | -8.09% (inactive) | 101 | 92.5 | -2.89% (inactive) | -5.56% (inactive)
15 | CCOC(=O)CSc1nnc(-c2ccc(Cl)cc2Cl)o1 | 105% (inactive) | 101% (inactive) | 3.39% (inactive) | 97.4 | 101 | -5.07% (inactive) | -0.16% (inactive)
16 | O=C(CSc1nc2ccc(Cl)cc2[nH]1)NCc1ccco1 | 74.2% (inactive) | 65.4% (inactive) | -4.26% (inactive) | 69.6 | 65.4 | 0.65% (inactive) | 13.3% (inactive)
17 | Cc1ccc(S(=O)(=O)Cn2nnnc2C(C(C)C)N2CCN(C(=O)c3ccco3)CC2)cc1 (stereo not given) | 94.8% (inactive) | 91.3% (inactive) | 8.2% (inactive) | 83.1 | 91.3 | -4% (inactive) | -4.29% (inactive)
18 | O=C(NC1CCCCC1)C1CCCN1C(=O)NCc1ccccc1 (stereo not given) | 101% (inactive) | 102% (inactive) | -1.87% (inactive) | 104 | 102 | -4.93% (inactive) | -3.17% (inactive)
19 | O=C(CCN1CCOCC1)Nc1ccc2c(c1)CCC2 | 79.7% (inactive) | 93.7% (inactive) | 6.83% (inactive) | 86.8 | 93.7 | -5.26% (inactive) | -4.13% (inactive)
20 | Cn1c(Cc2csc(N)n2)nnc1SCC(=O)NC1CCCCC1 | 112% (inactive) | 96.8% (inactive) | -5.84% (inactive) | 103 | 96.8 | 0.92% (inactive) | -0.63% (inactive)

Row | SMILES | viability [1] | viability [2] | differential viability (reversal) ([3]; H69AR cells + 2 uM doxorubicin) | viability [3, 6] [%] | viability [3, 7] [%] | inhibition [4] | inhibition [5]
21 | CC1(C)NC(=O)N(CCOc2cccc(Cl)c2Cl)C1=O | 98.7% (inactive) | 102% (inactive) | 14.6% (inactive) | 87.5 | 102 | -5.2% (inactive) | 10.2% (inactive)
22 | Cc1ccc(NC(=O)c2ccco2)c(NC(=O)c2cccs2)c1 | 92% (inactive) | 88.8% (inactive) | -1.08% (inactive) | 89.9 | 88.8 | -3.73% (inactive) | 8.57% (inactive)
23 | Cc1cccc(NCc2ccccc2O)c1 | 76.1% (inactive) | 94.6% (inactive) | 5.33% (inactive) | 89.2 | 94.6 | -0.13% (inactive) | -5.87% (inactive)
24 | CCCCOc1ccc(C(=O)Nc2ccc(N3CCN(C(=O)C(C)C)CC3)cc2)cc1 | 79.3% (inactive) | 75% (inactive) | -6.69% (inactive) | 81.7 | 75 | -3.55% (inactive) | 2.22% (inactive)
25 | COc1cc(NC(=O)Nc2cccc(Cl)c2)c(OC)cc1NC(=O)CN1CCCCC1 | 20.3% (active) | 3.06% (active) | -9.94% (inactive) | 13 | 3.06 | -6.27% (inactive) | -0.95% (inactive)
26 | O=C(c1ccccc1)N1CCN(Cc2ccccc2Br)CC1 | 105% (inactive) | 92.3% (inactive) | 2.89% (inactive) | 89.4 | 92.3 | -4.53% (inactive) | -4.6% (inactive)
27 | Cc1ccc(NC(=O)CSc2nnc(-c3ccccn3)n2C)cc1 | 115% (inactive) | 91.5% (inactive) | -0.845% (inactive) | 92.3 | 91.5 | -7.73% (inactive) | -8.89% (inactive)
28 | CCCS(=O)(=O)N1CCC(C(=O)NCCN2CCCC2)CC1 | 96.5% (inactive) | 94.9% (inactive) | 8.3% (inactive) | 86.6 | 94.9 | -3.2% (inactive) | 2.86% (inactive)
29 | Nc1nc(-c2ccccc2)cc(C(F)(F)F)n1 | 95.4% (inactive) | 103% (inactive) | 8.53% (inactive) | 94.1 | 103 | -3.51% (inactive) | 1.27% (inactive)
30 | Cc1ccccc1CN1CCN(CC(=O)NCc2ccco2)C1=O | 101% (inactive) | 83% (inactive) | -0.72% (inactive) | 83.7 | 83 | -1.17% (inactive) | 4.92% (inactive)
31 | CC(CN1CCOCC1)(NS(=O)(=O)c1ccccc1)c1ccccc1 (stereo not given) | 106% (inactive) | 95.9% (inactive) | 9.75% (inactive) | 86.2 | 95.9 | -1.56% (inactive) | 0.95% (inactive)
32 | CN=C(C)C1=C(O)C(C(=O)OC)C(C)(C)CC1=O (stereo not given) | 108% (inactive) | 98.5% (inactive) | 3.21% (inactive) | 95.3 | 98.5 | -1.43% (inactive) | 2.7% (inactive)
33 | O=C(O)CCc1ccc(-c2ccccc2)n1CC(=O)O | 88.9% (inactive) | 93% (inactive) | 1.87% (inactive) | 91.1 | 93 | -1.43% (inactive) | 12.5% (inactive)
34 | CCc1ccc(CCC(=O)Nc2ccc(C)c(C)c2)o1 | 102% (inactive) | 95.1% (inactive) | 7.16% (inactive) | 87.9 | 95.1 | -8.4% (inactive) | -3.65% (inactive)
35 | O=C1c2cccnc2C(=O)N1c1cccc(-c2nc3ccccc3o2)c1 | 111% (inactive) | 92.9% (inactive) | 6.53% (inactive) | 86.4 | 92.9 | -6.27% (inactive) | 3.65% (inactive)
36 | COc1ccc(C(=O)N2CCOCC2)cc1Br | 116% (inactive) | 101% (inactive) | 5.83% (inactive) | 95 | 101 | -2.24% (inactive) | -4.92% (inactive)
37 | O=C(c1ccc(CNS(=O)(=O)c2cccc(C(F)(F)F)c2)cc1)N1CCOCC1 | 102% (inactive) | 92.9% (inactive) | 12% (inactive) | 80.9 | 92.9 | -8.67% (inactive) | 1.43% (inactive)
38 | CCc1nnc(NC(=O)OCc2ccccc2)s1 | 106% (inactive) | 102% (inactive) | 7.5% (inactive) | 94.9 | 102 | -0.91% (inactive) | 11.4% (inactive)
39 | NC(=O)c1cc(-c2ccccc2)nc(Oc2ccccc2)n1 | 108% (inactive) | 98.7% (inactive) | 3.71% (inactive) | 95 | 98.7 | -8% (inactive) | -0.63% (inactive)
40 | COC(=O)c1cc(Br)ccc1-c1ccc(/C=N/n2nnnc2N)o1 | 58.1% (inactive) | 80.6% (inactive) | 14% (inactive) | 66.7 | 80.6 | -2.47% (inactive) | 6.51% (inactive)
